Assay results reported in PMC3223964 (ACS chemical neuroscience, 2011).
Several values for one entry are separate records, joined by “and”; a condition that tells them apart may be missing. Equal values may be shown once.

Columns and labels:
Kir2.1 = biological target: T1, Kir2.1 (Homo sapiens, UniProt P63252); test: Tl+ flux assay, Kir2.1; type: cell-based
T1 sequence (P63252 1-427): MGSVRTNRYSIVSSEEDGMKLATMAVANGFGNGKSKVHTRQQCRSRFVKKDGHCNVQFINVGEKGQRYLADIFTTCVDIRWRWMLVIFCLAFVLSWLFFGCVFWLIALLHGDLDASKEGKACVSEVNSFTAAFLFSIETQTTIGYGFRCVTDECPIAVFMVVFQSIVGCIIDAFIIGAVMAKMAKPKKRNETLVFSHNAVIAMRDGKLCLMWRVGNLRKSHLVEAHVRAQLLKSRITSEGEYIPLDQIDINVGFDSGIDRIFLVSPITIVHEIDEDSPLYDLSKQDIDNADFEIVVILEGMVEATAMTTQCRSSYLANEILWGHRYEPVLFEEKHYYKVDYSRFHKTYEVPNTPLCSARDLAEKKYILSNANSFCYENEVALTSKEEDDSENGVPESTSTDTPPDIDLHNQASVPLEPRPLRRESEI

KCNQ2 channels [1] = biological target: T2, KCNQ2 channels (Homo sapiens, UniProt O43526); test: IonWorks automated electrophysiology; type: cell-based; conditions: IW EC50, KCNQ2 (enhancement of KCNQ2 currents), -10 mV step potential
Procedure, shortened: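 Perforated-patch population clamp (IonWorks Quattro) on CHO cells stably expressing KCNQ2. Cells were freshly detached and seeded at 7000 cells/well in HEPES/glucose saline at pH 7.4, then perforated with 50 μg/mL amphotericin B in KCl/K-gluconate internal solution at pH 7.2. Steady-state current at the end of a 2000 ms depolarizing step was read before and after 3 min compound, as % change per well. Dosing was 8 points, 3-fold from 30 μM, in quadruplicate. Conductance was current divided by driving force; ΔV1/2 came from the same cells.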

KCNQ1/KCNE1 [2] = biological target: T3, KCNQ1/KCNE1 (Homo sapiens, UniProt P51787); test: IonWorks automated electrophysiology, KCNQ1/KCNE1; type: cell-based
Procedure, shortened: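 KCNQ1/KCNE1 cells in IonWorks perforated patch (50 μg/mL amphotericin B) at pH 7.4 extracellular. The protocol was a 3000 ms depolarizing step to +40 mV, then a 500 ms hyperpolarizing step. Steady-state current at +40 mV was read before and after 3 min compound exposure. Concentration-response was 8 points, 3-fold from 30 μM, in quadruplicate; sampling was 0.625 kHz.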

KCNQ5 = KCNQ5 (Homo sapiens, UniProt Q9NR82); test: Tl+ flux assay, KCNQ5; type: cell-based
KCNQ2/KCNQ3 = KCNQ2/KCNQ3 (Homo sapiens, UniProt O43525+O43526); test: IonWorks automated electrophysiology, KCNQ2/KCNQ3; type: cell-based
Procedure, shortened: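 KCNQ2/KCNQ3-expressing cells on IonWorks population patch clamp, perforated with 50 μg/mL amphotericin B, extracellular pH 7.4 and internal pH 7.2. The KCNQ2 voltage protocol was used: a 2000 ms depolarizing step, with steady-state current read at step end before and 3 min after compound. Wells needed >100 pA current and >30 MΩ seal. Dosing was 8 points, 3-fold from 30 μM, in quadruplicate.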

KCNQ1/KCNE1 [3] = biological target: T3, KCNQ1/KCNE1; test: Tl+ flux assay, KCNQ1/E1; type: cell-based
[4] = Snapshot in vivo PK study, plasma and brain levels after IP administration; conditions: 10 mg/kg
KCNQ4 [5] = biological target: T4, KCNQ4 (Homo sapiens, UniProt P56696); test: Tl+ flux assay, KCNQ4; type: cell-based; conditions: versus KCNQ2, Tl+ flux assay
KCNQ2 channels [6] = biological target: T2, KCNQ2 channels; test: Thallium-based fluorescence; type: cell-based; conditions: 10-point CRC
Procedure, shortened: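 Thallium influx read with FluxOR dye. Cells were plated at 6500/well on poly-D-lysine, cultured overnight at 37 °C and 5% CO2, and dye-loaded 90 min at room temperature in the dark. Assay buffer was HBSS with 5.8 mM K+, with 20 min compound preincubation. Stimulus brought final K+ to 15.8 mM and Tl+ to 5 mM. Reading was at 1 Hz for 10 s baseline plus 110 s; ΔF/F0 over 120 s was normalized to activator and buffer controls.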

KCNQ1 [7] = biological target: T5, KCNQ1 (Homo sapiens, UniProt P51787); test: IonWorks automated electrophysiology, KCNQ1; type: cell-based
Procedure, shortened: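 KCNQ1 cells in IonWorks perforated-patch mode (50 μg/mL amphotericin B), with extracellular saline at pH 7.4. Cells were depolarized to +40 mV from the holding potential, and current was measured during the +40 mV step before and 3 min after compound. No liquid junction correction was applied; sampling was 0.625 kHz. EC50 came from 8-point, 3-fold dilutions from 30 μM, in quadruplicate.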

CYP3A4 = CYP3A4 (Homo sapiens, UniProt P08684); test: CYP450 inhibition, CYP3A4; type: in vitro ADME
Chain of CYP3A4 (P08684 whole entry): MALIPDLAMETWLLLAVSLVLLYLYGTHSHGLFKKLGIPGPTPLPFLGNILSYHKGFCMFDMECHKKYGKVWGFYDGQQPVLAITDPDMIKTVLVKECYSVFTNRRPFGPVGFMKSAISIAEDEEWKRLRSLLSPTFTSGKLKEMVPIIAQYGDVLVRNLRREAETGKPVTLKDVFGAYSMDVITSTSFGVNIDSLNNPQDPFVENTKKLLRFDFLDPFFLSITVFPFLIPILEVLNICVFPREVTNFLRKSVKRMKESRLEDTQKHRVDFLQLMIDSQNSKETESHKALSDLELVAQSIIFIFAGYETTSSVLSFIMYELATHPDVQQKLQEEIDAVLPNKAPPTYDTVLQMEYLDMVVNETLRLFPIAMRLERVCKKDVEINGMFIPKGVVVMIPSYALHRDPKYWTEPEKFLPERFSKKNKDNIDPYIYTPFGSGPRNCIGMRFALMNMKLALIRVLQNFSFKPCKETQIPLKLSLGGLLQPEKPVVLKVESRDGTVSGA

CYP2D6 = CYP2D6 (Homo sapiens, UniProt P10635); test: CYP450 inhibition, CYP2D6; type: in vitro ADME
Chain of CYP2D6 (P10635 whole entry): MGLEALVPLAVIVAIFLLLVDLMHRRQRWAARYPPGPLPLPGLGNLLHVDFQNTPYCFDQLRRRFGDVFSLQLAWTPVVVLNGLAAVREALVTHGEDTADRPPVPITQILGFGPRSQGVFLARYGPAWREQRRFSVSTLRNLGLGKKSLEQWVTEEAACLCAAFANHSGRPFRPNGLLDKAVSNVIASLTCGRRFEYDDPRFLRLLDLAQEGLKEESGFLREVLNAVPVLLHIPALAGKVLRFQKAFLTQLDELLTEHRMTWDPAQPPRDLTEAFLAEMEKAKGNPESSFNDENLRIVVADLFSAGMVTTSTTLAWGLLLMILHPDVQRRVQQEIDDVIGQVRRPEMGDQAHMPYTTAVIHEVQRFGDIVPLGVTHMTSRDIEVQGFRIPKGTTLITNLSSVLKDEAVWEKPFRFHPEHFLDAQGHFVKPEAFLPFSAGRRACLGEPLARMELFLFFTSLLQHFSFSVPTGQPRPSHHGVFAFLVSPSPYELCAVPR

[8] = tested on: 68 GPCRs, ion channels and transporters; test: Ricerca Lead Profiling Screen; type: binding; conditions: 10 μM
KCNQ4 [9] = biological target: T4, KCNQ4; test: IonWorks automated electrophysiology, KCNQ4; type: cell-based; conditions: versus KCNQ2, IonWorks
KCNQ1 [10] = biological target: T5, KCNQ1; test: Tl+ flux assay, KCNQ1; type: cell-based
KCNQ3 = KCNQ3 (Homo sapiens, UniProt O43525); test: Tl+ flux assay, KCNQ3; type: cell-based
hERG = hERG (Homo sapiens, UniProt Q12809); test: IonWorks automated electrophysiology, hERG; type: cell-based
Chain of hERG (Q12809 whole entry): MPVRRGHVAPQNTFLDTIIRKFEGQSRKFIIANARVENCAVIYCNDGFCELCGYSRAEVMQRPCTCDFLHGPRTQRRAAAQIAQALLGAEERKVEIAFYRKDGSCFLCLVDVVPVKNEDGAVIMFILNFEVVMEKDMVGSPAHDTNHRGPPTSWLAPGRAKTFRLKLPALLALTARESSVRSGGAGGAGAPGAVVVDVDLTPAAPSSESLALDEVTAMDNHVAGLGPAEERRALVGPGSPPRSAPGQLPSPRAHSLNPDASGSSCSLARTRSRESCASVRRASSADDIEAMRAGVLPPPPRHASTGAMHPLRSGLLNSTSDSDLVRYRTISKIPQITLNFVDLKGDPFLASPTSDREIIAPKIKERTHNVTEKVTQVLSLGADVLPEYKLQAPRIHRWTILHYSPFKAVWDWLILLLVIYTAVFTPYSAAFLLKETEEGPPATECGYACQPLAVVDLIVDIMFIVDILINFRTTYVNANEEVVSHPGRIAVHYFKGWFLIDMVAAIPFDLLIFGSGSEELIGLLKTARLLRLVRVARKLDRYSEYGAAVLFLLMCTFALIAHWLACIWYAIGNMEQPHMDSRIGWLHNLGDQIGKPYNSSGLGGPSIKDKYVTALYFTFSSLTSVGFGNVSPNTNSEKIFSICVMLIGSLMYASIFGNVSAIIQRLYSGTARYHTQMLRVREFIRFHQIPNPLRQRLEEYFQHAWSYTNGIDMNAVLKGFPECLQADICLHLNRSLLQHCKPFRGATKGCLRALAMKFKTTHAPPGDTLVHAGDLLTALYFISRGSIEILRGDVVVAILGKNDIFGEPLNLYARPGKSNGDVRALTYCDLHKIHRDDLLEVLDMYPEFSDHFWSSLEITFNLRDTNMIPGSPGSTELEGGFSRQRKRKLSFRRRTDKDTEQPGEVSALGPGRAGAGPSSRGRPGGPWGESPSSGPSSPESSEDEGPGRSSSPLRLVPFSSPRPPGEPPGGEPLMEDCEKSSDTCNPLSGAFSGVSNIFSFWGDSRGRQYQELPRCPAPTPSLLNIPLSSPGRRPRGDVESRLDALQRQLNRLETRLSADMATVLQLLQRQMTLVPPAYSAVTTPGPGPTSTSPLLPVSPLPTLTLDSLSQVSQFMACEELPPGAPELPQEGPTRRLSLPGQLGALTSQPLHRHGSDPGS

CYP1A2 = biological target: T6, CYP1A2 (Homo sapiens, UniProt P05177); test: CYP450 inhibition, CYP1A2; type: in vitro ADME
T6 sequence (P05177 1-516): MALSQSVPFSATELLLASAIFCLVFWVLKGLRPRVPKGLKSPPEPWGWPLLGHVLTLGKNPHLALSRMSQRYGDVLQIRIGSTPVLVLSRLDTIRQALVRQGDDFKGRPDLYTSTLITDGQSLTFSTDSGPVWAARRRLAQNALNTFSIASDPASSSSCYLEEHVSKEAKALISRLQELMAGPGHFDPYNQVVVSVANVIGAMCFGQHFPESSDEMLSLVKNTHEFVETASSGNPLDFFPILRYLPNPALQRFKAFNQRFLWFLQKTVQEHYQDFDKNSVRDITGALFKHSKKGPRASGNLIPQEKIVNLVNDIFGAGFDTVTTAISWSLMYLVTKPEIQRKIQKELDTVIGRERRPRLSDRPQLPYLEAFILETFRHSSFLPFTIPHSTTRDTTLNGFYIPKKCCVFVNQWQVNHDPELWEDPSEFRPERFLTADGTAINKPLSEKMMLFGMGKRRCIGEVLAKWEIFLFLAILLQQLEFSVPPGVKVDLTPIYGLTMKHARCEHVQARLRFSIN

CYP2C9 = CYP2C9 (Homo sapiens, UniProt P11712); test: CYP450 inhibition, CYP2C9; type: in vitro ADME
Chain of CYP2C9 (P11712 whole entry): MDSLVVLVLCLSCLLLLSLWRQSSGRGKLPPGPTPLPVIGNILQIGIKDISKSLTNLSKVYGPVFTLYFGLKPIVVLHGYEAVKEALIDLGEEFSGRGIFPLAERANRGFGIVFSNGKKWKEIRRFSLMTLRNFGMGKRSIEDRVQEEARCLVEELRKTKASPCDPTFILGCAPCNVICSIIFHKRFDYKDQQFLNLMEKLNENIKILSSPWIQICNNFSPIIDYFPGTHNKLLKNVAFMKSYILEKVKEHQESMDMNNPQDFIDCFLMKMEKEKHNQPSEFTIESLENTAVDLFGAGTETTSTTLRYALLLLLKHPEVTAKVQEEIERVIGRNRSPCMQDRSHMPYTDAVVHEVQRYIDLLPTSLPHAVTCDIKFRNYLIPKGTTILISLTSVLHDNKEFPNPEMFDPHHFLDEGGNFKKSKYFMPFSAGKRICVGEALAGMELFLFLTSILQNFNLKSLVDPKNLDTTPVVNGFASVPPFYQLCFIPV

For `Cc1cc(C)c(NC(=O)C2CC3CCC2C3)c(C)c1` (stereo not drawn) [compound 1, N-Mesitylbicyclo[2.2.1]heptane-2-carboxamide], the EC50 (Kir2.1) was greater than 10 µM, the “Fold selectivity (Tl+), Kir2.1” value (Kir2.1; versus KCNQ2, Tl+ flux assay) was greater than 27 fold and the EC50 (KCNQ2 channels [1]) was 0.23 µM. The EC50 (KCNQ1/KCNE1 [2]) was greater than 30 µM, the selectivity ratio at 3 min (KCNQ1/KCNE1 [2]; pH 7.4) was greater than 80 and the EC50 (KCNQ5) was greater than 30 µM. For the same molecule, the “Fold selectivity (Tl+), KCNQ5” value (KCNQ5; versus KCNQ2, Tl+ flux assay) was greater than 80 fold, the EC50 (KCNQ2/KCNQ3) was 0.37 µM and the “Fold selectivity (IW), KCNQ2/3” value (KCNQ2/KCNQ3; versus KCNQ2, IonWorks) was 1 fold. It also gave an EC50 (KCNQ1/KCNE1 [3]) greater than 30 µM, a selectivity ratio at 20 min (KCNQ1/KCNE1 [3]) greater than 80 and a concentration at 1 h ([4]; brain) of 476 nM. For the same molecule, the concentration at 1 h ([4]; plasma) was 1260 nM, the “Fold selectivity (Tl+), KCNQ4” value (KCNQ4 [5]) was 6.7 fold and the “maximal increase in Tl+ influx, KCNQ2” value (KCNQ2 channels [6]) was 56%. For the same molecule, the EC50 (KCNQ2 channels [6]; Tl+ EC50, KCNQ2, fluorescent Tl+ influx assay) was 0.359 µM and 0.36 µM, the EC50 (KCNQ1 [7]) was greater than 30 µM and the selectivity ratio at 3 min (KCNQ1 [7]; pH 7.4) was greater than 80. The IC50 (CYP3A4) was greater than 30 µM, the IC50 (CYP2D6) was greater than 30 µM and the “inhibition of radio ligand binding, panel of 68 GPCRs, ion channels and transporters” value [8] was no more than 50%. For the same molecule, the “Fold selectivity (IW), KCNQ4” value (KCNQ4 [9]) was 1.4 fold, the EC50 (KCNQ1 [10]) was greater than 30 µM and the selectivity ratio at 20 min (KCNQ1 [10]) was greater than 80. The EC50 (KCNQ3) was greater than 30 µM, the “Fold selectivity (Tl+), KCNQ3” value (KCNQ3; versus KCNQ2, Tl+ flux assay) was greater than 80 fold and the EC50 (hERG) was greater than 10 µM. It also gave a selectivity ratio (hERG; human) greater than 28, an IC50 (CYP1A2) greater than 30 µM and an IC50 (CYP2C9) greater than 30 µM.
